Measurements published in ChEMBL document CHEMBL1154201, “2-Aminobenzimidazoles as potent Aurora kinase inhibitors” (Bioorg Med Chem Lett, 2009).
Converted amounts (≈) assume the structure as drawn. The source made the active and inactive calls. The calls are words filed in the database; no cut-off is given here.

Tests used:
Aurora kinase B = Aurora kinase B (Homo sapiens, UniProt Q96GD4); experiment: Inhibition of Aurora B after 60 mins
HCT-116 [1] = experiment: Antiproliferative activity against human HCT116 cells by BrdU incorporation assay; type: functional, cell-based
Procedure, shortened: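 HCT116 proliferation measured as BrdU incorporation; EC50 reported.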

[2] = Aqueous solubility at pH 4; type: physicochemical
Procedure, shortened: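 Kinetic solubility at pH 4.0, reported as a range from low to high solubility; values of 1000 µM or higher are reported as >1000 µM.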

[3] = Half life in mouse at 5 mg/kg, iv; type: ADME, organism-based; design: dose 5 mg/kg, route intravenous; conditions: in vivo
HCT-116 [4] = experiment: Cell cycle arrest in human HCT116 cells assessed as accumulation of 4N DNA by FACS analysis; type: functional, cell-based
Procedure, shortened: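 HCT116 cells exposed to 16, 63, 250 and 1000 nM of compound, then cell-cycle profile read by FACS. EC50 is reported as the concentration range at which ≥50% of cells have 4 N or higher DNA content.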

[5] = Clearance in mouse at 5 mg/kg, iv; type: ADME, organism-based; design: dose 5 mg/kg, route intravenous; conditions: in vivo
Aurora kinase A = biological target: T1, Aurora kinase A (Homo sapiens, UniProt O14965); experiment: Inhibition of Aurora A after 60 mins
T1 sequence (O14965 whole entry): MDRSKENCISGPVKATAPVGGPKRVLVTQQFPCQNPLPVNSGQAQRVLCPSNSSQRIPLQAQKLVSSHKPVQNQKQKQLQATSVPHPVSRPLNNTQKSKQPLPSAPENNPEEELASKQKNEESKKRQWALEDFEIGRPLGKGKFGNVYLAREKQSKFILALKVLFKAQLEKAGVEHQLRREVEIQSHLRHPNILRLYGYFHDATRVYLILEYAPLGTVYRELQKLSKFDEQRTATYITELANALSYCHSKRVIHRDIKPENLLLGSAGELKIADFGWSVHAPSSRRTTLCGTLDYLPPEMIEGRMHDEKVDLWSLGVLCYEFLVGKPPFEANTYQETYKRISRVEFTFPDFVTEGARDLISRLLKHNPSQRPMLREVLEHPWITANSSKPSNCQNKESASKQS

HCT-116 [6] = experiment: Cell cycle arrest in human HCT116 cells assessed as accumulation of cells at G2 phase; type: functional, cell-based

Aurora kinase B, sequence (Q96GD4 whole entry): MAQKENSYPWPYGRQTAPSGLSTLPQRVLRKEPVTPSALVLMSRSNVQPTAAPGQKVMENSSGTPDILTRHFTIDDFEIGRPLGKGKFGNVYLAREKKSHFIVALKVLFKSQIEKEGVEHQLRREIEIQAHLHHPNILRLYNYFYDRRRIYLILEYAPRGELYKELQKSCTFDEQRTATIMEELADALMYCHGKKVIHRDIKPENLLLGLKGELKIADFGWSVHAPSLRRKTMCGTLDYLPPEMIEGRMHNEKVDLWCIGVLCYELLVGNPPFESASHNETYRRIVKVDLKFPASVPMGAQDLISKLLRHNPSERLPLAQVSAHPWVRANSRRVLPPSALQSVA

IC50 (Aurora kinase B) | EC50 (HCT-116 [1]) | solubility [2] | half-life [3] | EC50 (HCT-116 [4]) | clearance [5] | IC50 (Aurora kinase A) | Structure (SMILES) | Activity (HCT-116 [6])
580 nM | 8500 nM |  |  |  |  |  | c1cc(CNc2ncnc3ccsc23)cc(Nc2nc3ccccc3[nH]2)c1 | 
 |  | 50 µM | 1.4 h | < 16 nM | 48 mL/min/kg |  | CS(=O)(=O)O.O=C(Nc1cccc(Cl)c1)Nc1ncc(CCNc2ncnc3ccsc23)s1 [SNS-314 MESYLATE] | 
5 nM | < 1 nM | 100 µM (≈ 45.5 µg/mL) | 1.5 h | < 16 nM |  | 17 nM | FC(F)(F)c1cnc2nc(Nc3ccc(CCNc4ncnc5ccsc45)cc3)[nH]c2c1 | 
2500 nM |  | 100 µM (≈ 40.4 µg/mL) |  |  |  |  | c1ccc2sc(Nc3ccc(CCNc4ncnc5ccsc45)cc3)nc2c1 | 
280 nM |  | > 1000 µM |  |  |  |  | Cn1c(Nc2ccc(CCNc3ncnc4ccsc34)cc2)nc2ccccc21 | 
 |  | 50 µM (≈ 23.2 µg/mL) |  | < 16 nM |  |  | O=C(Nc1cccc(C(F)(F)F)c1)Nc1ncc(CCNc2ncnc3ccsc23)s1 | 
140 nM |  | > 1000 µM |  |  |  |  | c1cc2nc(Nc3ccc(CCNc4ncnc5ccsc45)cc3)[nH]c2cn1 | 
63 nM | 161 nM | 400 µM (≈ 182 µg/mL) |  | 63 nM |  |  | FC(F)(F)c1ccc2nc(Nc3ccc(CCNc4ncnc5ccsc45)nc3)[nH]c2c1 | 
 |  | 100 µM (≈ 39.7 µg/mL) |  | 16 nM |  |  | O=C(Nc1ccccc1)Nc1ncc(CCNc2ncnc3ccsc23)s1 | 
620 nM | 1900 nM | 100 µM (≈ 46.1 µg/mL) |  |  |  | 490 nM | FC(F)(F)c1ccc2nc(Nc3ncc(CCNc4ncnc5ccsc45)s3)[nH]c2c1 | 
120 nM | 400 nM | 200 µM (≈ 77.5 µg/mL) |  |  |  |  | c1ccc2oc(Nc3ccc(CCNc4ncnc5ccsc45)cc3)nc2c1 | 
10 nM | 41 nM | > 1000 µM |  |  |  | 28 nM | c1ccc2[nH]c(Nc3ccc(CCNc4ncnc5ccsc45)cc3)nc2c1 | 
5600 nM |  | > 1000 µM |  |  |  |  | Cc1nc(Nc2ccc(CCNc3ncnc4ccsc34)cc2)[nH]c1C | 
6 nM | 5 nM | 750 µM (≈ 341 µg/mL) | 0.61 h | 16 nM | 85 mL/min/kg | 40 nM | FC(F)(F)c1ccc2[nH]c(Nc3ccc(CCNc4ncnc5ccsc45)cc3)nc2c1 | Active
1400 nM |  |  |  |  |  |  | FC(F)(F)c1cccc(Nc2nc3ccc(CCNc4ncnc5ccsc45)cc3[nH]2)c1 | 
600 nM |  | > 1000 µM |  |  |  |  | FC(F)(F)c1ccc2[nH]c(Nc3ccc(CCNc4ncnc5ccsc45)cn3)nc2c1 | 
21 nM | 80 nM | 750 µM (≈ 354 µg/mL) |  | 63 nM |  | 64 nM | Fc1cc(CCNc2ncnc3ccsc23)ccc1Nc1nc2cc(C(F)(F)F)ccc2[nH]1 | 
> 10000 nM |  | > 1000 µM |  |  |  |  | c1ccc(-c2c[nH]c(Nc3ccc(CCNc4ncnc5ccsc45)cc3)n2)cc1 | 
83 nM | 270 nM | > 1000 µM |  |  |  |  | c1cnc2nc(Nc3ccc(CCNc4ncnc5ccsc45)cc3)[nH]c2c1 | 
> 10000 nM |  |  |  |  |  |  | c1ccc2[nH]c(Nc3ccc(CNc4ncnc5ccsc45)cc3)nc2c1 | 
1400 nM |  |  |  |  |  |  | c1cc(CCNc2ncnc3ccsc23)cc(Nc2nc3ccccc3[nH]2)c1 | 
420 nM |  | 400 µM (≈ 157 µg/mL) |  |  |  | 1400 nM | c1ccc2[nH]c(Nc3ncc(CCNc4ncnc5ccsc45)s3)nc2c1 | 
10 nM | 17 nM | 100 µM (≈ 42.2 µg/mL) |  | 16 nM |  | 20 nM | Clc1cnc2nc(Nc3ccc(CCNc4ncnc5ccsc45)cc3)[nH]c2c1 | 
8 nM | 9 nM | > 1000 µM | 0.45 h | 16 nM | 39 mL/min/kg | 28 nM | Clc1ccc2[nH]c(Nc3ccc(CCNc4ncnc5ccsc45)cc3)nc2c1 | Active
